In ChEMBL document CHEMBL1799948, “Side chain SAR of bicyclic β-lactamase inhibitors (BLIs). 2. N-Alkylated and open chain analogs of MK-8712” (Bioorg Med Chem Lett, 2011):

Key:
[1] = molecular target: Beta-lactamase (Pseudomonas aeruginosa (strain ATCC 15692 / PAO1 / 1C / PRS 101 / LMG12228)) (UniProt P24735); experiment: Inhibition of AmpC in Pseudomonas aeruginosa CL5701 assessed as concentration required to reduce the imipenen MIC from 32 ug/ml to 4 ug/ml by in vitro synergy assay
Beta-lactamase = Beta-lactamase (Pseudomonas aeruginosa (strain ATCC 15692 / PAO1 / 1C / PRS 101 / LMG12228), UniProt P24735); experiment: Inhibition of Pseudomonas aeruginosa CL5701 AmpC by spectrophotometric assay
Summary of the method: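 AmpC from Pseudomonas aeruginosa, in 100 mM KH₂PO₄ buffer pH 7 with 0.005% BSA. Inhibitor serially diluted from DMSO and preincubated with enzyme 40 min at room temperature. Nitrocefin then added for a further 40 min. Quenched with 2.5 N acetic acid, absorbance read at 492 nm. IC₅₀ taken from semi-log plots of inhibition versus inhibitor concentration.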

Beta-lactamase (Pseudomonas aeruginosa (strain ATCC 15692 / PAO1 / 1C / PRS 101 / LMG12228)), sequence (P24735 27-397 limits assumed): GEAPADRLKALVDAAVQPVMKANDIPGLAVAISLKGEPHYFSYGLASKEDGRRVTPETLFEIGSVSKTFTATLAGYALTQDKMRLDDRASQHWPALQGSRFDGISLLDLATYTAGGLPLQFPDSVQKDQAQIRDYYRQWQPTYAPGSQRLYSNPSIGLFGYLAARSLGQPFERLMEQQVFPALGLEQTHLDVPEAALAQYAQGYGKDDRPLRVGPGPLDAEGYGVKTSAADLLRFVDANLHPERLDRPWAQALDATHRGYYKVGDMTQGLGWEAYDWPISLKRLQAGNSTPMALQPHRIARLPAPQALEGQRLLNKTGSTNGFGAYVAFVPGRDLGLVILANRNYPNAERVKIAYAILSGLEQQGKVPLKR
Beta-lactamase, sequence (P24735 whole entry): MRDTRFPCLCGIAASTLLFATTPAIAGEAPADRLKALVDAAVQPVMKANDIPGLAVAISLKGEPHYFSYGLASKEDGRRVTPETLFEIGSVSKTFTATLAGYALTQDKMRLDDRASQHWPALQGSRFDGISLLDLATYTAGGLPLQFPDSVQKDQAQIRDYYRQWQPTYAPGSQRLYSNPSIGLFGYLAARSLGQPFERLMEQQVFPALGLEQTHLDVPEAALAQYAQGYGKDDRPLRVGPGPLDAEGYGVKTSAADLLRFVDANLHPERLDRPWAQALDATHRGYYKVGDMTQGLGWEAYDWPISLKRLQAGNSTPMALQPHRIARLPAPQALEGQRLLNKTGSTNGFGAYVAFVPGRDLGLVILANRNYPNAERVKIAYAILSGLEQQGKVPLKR

| Structure (SMILES) | Activity [1] | IC50 (Beta-lactamase) |
| --- | --- | --- |
| CNCCCCNC(=O)N1CC[C@@H]2[C@H]1C(=O)N2S(=O)(=O)O | 25 µM | 3500 nM |
| NCCN1CCC[C@H](NC(=O)N2CC[C@@H]3[C@H]2C(=O)N3S(=O)(=O)O)CC1 | 25 µM | 600 nM |
| O=C(N[C@H]1CCCN(CCO)CC1)N1CC[C@@H]2[C@H]1C(=O)N2S(=O)(=O)O | 25 µM | 900 nM |
| CN(C)CCCNC(=O)N1CC[C@@H]2[C@H]1C(=O)N2S(=O)(=O)O | 25 µM | 2100 nM |
| O=C(N[C@H]1CCCN(CCCO)CC1)N1CC[C@@H]2[C@H]1C(=O)N2S(=O)(=O)O | 50 µM | 1100 nM |
| CN1CCC[C@H](NC(=O)N2CC[C@@H]3[C@H]2C(=O)N3S(=O)(=O)O)CC1 | 25 µM | 2600 nM |
| CC(C)NC(=O)N1CC[C@@H]2[C@H]1C(=O)N2S(=O)(=O)O | > 100 µM | 1800 nM |
| CN(C)CCCCCNC(=O)N1CC[C@@H]2[C@H]1C(=O)N2S(=O)(=O)O | 100 µM | 1900 nM |
| CN(C)CCCCNC(=O)N1CC[C@@H]2[C@H]1C(=O)N2S(=O)(=O)O | 25 µM | 1600 nM |
| O=C1[C@H]2NCC[C@H]2N1S(=O)(=O)O | > 100 µM | > 250000 nM |
| CNCCCNC(=O)N1CC[C@@H]2[C@H]1C(=O)N2S(=O)(=O)O | 50 µM | 5300 nM |
| CN(C)CCN1CCC[C@H](NC(=O)N2CC[C@@H]3[C@H]2C(=O)N3S(=O)(=O)O)CC1 | 100 µM | 900 nM |
| NC(=O)N1CC[C@@H]2[C@H]1C(=O)N2S(=O)(=O)O | > 100 µM | 16000 nM |
| C[N+]1(C)CCC[C@H](NC(=O)N2CC[C@@H]3[C@H]2C(=O)N3S(=O)(=O)[O-])CC1 | 50 µM | 1500 nM |
